Laboratory results reported in ChEMBL document CHEMBL2417486, “Exploring natural product chemistry and biology with multicomponent reactions. 5. Discovery of a novel tubulin-targeting scaffold derived from the rigidin family of marine alkaloids” (J Med Chem, 2013).
Converted amounts (≈) assume the structure as drawn.

Tests used:
MCF7 = assay: Growth inhibition of human MCF7 cells after 48 hrs by MTT assay; format: functional; conditions: MCF7, 48 h
Summary of the method: (§1)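 Cells seeded at 4 × 10^3 per well, grown 24 h, then treated 48 h at 0.004–100 µM from 100 or 25 mM DMSO stocks. Controls were 0.1% DMSO and phenyl arsine oxide. MTT (5 mg/mL) added for 2 h, formazan dissolved in DMSO, A490 read. […] HeLa/MCF-7 in DMEM, MES-SA lines in RPMI-1640, all with 10% FBS.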

HeLa = assay: Growth inhibition of human HeLa cells after 48 hrs by MTT assay; format: functional; summary of the method: as §1
[1] = Aqueous solubility of the compound by spectrophotometric analysis; format: physicochemical
Summary of the method: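 Compound dispersed in ultrapure water at >0.5 mg/mL; supernatant centrifuged repeatedly until no pellet remained, then diluted 1:2 (solution:DMSO). Concentration read from absorbance at peak 335–336 nm against a calibration line made in 1:2 water/DMSO, and corrected for the DMSO dilution.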

[2] = target: T1, Tubulin beta (Homo sapiens) (UniProt P68371+Q9H4B7+Q13509+P04350+Q3ZCM7+P07437+Q13885+Q9BVA1+Q9BUF5+A6NNZ2); assay: Inhibition of [3H] radiolabelled colchicine binding to tubulin beta (unknown origin) at 1 uM by DEAE-cellulose filter method; format: protein assay
[3] = target: T1, Tubulin beta (Homo sapiens); assay: Inhibition of [3H] radiolabelled colchicine binding to tubulin beta (unknown origin) at 5 uM by DEAE-cellulose filter method; format: protein assay

GI50 (MCF7)	GI50 (HeLa)	solubility [1]	SMILES	inhibition [2]	inhibition [3]
47 µM	71 µM		O=C(c1ccccc1)c1[nH]c2[nH]c(=O)[nH]c(=O)c2c1-c1cc(Br)cc(Br)c1		
0.07 µM	0.065 µM	65 µM (≈ 21.7 µg/mL)	O=C(c1ccccc1)c1[nH]c2[nH]cnc(=O)c2c1-c1cccc(F)c1		
0.06 µM	0.13 µM		O=C(c1ccccc1)c1[nH]c2[nH]cnc(=O)c2c1-c1cccc(Br)c1		
> 100 µM	> 100 µM		Nc1ncnc2[nH]c(C(=O)c3ccccc3)c(-c3cc(Br)cc(Br)c3)c12		
3.9 µM	4.4 µM		Nc1ncnc2[nH]c(C(=O)c3ccccc3)c(-c3ccccc3)c12		
51 µM	45 µM		O=C(c1ccccc1)c1[nH]c2ncnc(-c3ccccc3)c2c1-c1cccnc1		
> 100 µM	> 100 µM		COc1cc(C(=O)c2[nH]c3[nH]c(=O)[nH]c(=O)c3c2-c2ccc(O)cc2)ccc1O		
14 µM	80 µM		COc1ccc(-c2c(C(=O)c3ccccc3)[nH]c3[nH]c(=O)[nH]c(=O)c23)cc1		
10 µM	18 µM		O=C(c1ccccc1)c1[nH]c2ncnc(-c3ccccc3)c2c1-c1cc(Br)cc(Br)c1		
> 100 µM	> 100 µM		Nc1ncnc2[nH]c(C(=O)c3ccccc3)c(-c3c(Cl)cccc3Cl)c12		
> 100 µM	> 100 µM		COc1ccc(C(=O)c2[nH]c3[nH]c(=O)[nH]c(=O)c3c2-c2ccc(OC)cc2)cc1		
75 µM	70 µM		COc1ccc(-c2c(C(=O)c3ccccc3)[nH]c3ncnc(-c4ccccc4)c23)cc1		
2.8 µM	4 µM		O=C(c1ccc(O)cc1)c1[nH]c2[nH]cnc(=O)c2c1-c1ccc(O)cc1		
0.15 µM	0.2 µM		O=C(c1ccccc1)c1[nH]c2[nH]cnc(=O)c2c1-c1cccc(I)c1		
1.26 µM	0.88 µM		O=C(c1ccccc1)c1[nH]c2[nH]cnc(=O)c2c1-c1cccnc1		
33 µM	48 µM		COc1cc(-c2c(C(=O)c3ccccc3)[nH]c3[nH]cnc(=O)c23)cc(OC)c1OC		
> 100 µM	> 100 µM		Nc1ncnc2[nH]c(C(=O)c3ccccc3)c(-c3cncc(Br)c3)c12		
> 100 µM	> 100 µM		COc1cc(C(=O)c2[nH]c3[nH]c(=O)[nH]c(=O)c3c2-c2ccc(O)c(OC)c2)ccc1O		
1.09 µM	0.86 µM		O=C(c1ccccc1)c1[nH]c2[nH]cnc(=O)c2c1-c1cccc(O)c1		
			COc1ccc(/C=C\c2cc(OC)c(OC)c(OC)c2)cc1O	89%	99%
3 µM	5 µM		COc1cc(-c2c(C(=O)c3ccc(O)cc3)[nH]c3[nH]cnc(=O)c23)ccc1O		
0.135 µM	0.15 µM		O=C(c1ccccc1)c1[nH]c2[nH]cnc(=O)c2c1-c1cccc(Br)n1		
15 µM	28 µM		Nc1ncnc2[nH]c(C(=O)c3ccccc3)c(-c3cccs3)c12		

GI50 (MCF7)	GI50 (HeLa)	solubility [1]	SMILES	inhibition [2]	inhibition [3]
> 100 µM	> 100 µM		COc1cc(-c2c(C(=O)c3ccc(O)cc3)[nH]c3[nH]c(=O)[nH]c(=O)c23)ccc1O		
0.8 µM	6.3 µM		O=C(c1ccc(F)cc1)c1[nH]c2[nH]cnc(=O)c2c1-c1cc(Br)cc(Br)c1		
0.26 µM	0.3 µM		O=C(c1ccc(O)cc1)c1[nH]c2[nH]cnc(=O)c2c1-c1cc(Br)cc(Br)c1		
7 µM	9 µM		Cc1ccc(-c2ncnc3[nH]c(C(=O)c4ccccc4)c(-c4cc(Br)cc(Br)c4)c23)cc1		
0.11 µM	0.3 µM		COc1ccc(C(=O)c2[nH]c3[nH]cnc(=O)c3c2-c2cc(Br)cc(Br)c2)cc1		
40 µM	8.2 µM		COc1cc(-c2c(C(=O)c3ccccc3)[nH]c3[nH]cnc(=O)c23)cc(I)c1OC		
0.31 µM	0.4 µM		O=C(c1ccc(OCc2ccccc2)cc1)c1[nH]c2[nH]cnc(=O)c2c1-c1cc(Br)cc(Br)c1		
> 100 µM	> 100 µM		COc1cc(-c2c(C(=O)c3ccc(F)cc3)[nH]c3[nH]c(=O)[nH]c(=O)c23)cc(OC)c1OC		
56 µM	43 µM		O=C(c1ccccc1)c1[nH]c2[nH]cnc(=O)c2c1-c1cc(Br)cs1		
> 100 µM	> 100 µM		N#Cc1cccc(-c2c(C(=O)c3ccc(OCc4ccccc4)cc3)[nH]c3ncnc(N)c23)c1		
2.2 µM	4.9 µM		O=C(c1ccccc1)c1[nH]c2[nH]cnc(=O)c2c1-c1c(Cl)cccc1Cl		
0.3 µM	0.4 µM		O=C(c1ccc(O)cc1)c1[nH]c2[nH]cnc(=O)c2c1-c1ccccc1		
0.053 µM	0.045 µM		O=C(c1ccc(OCc2ccccc2)cc1)c1[nH]c2[nH]cnc(=O)c2c1-c1ccccc1		
10 µM	7.1 µM		COc1cc(-c2c(C(=O)c3ccccc3)[nH]c3[nH]cnc(=O)c23)cc(Br)c1OC		
> 100 µM	> 100 µM		COc1cc(-c2c(C(=O)c3ccc(Br)cc3)[nH]c3[nH]c(=O)[nH]c(=O)c23)cc(OC)c1OC		
> 100 µM	> 100 µM		COc1cc(C(=O)c2[nH]c3[nH]c(=O)[nH]c(=O)c3c2-c2cc(OC)c(OC)c(OC)c2)ccc1OCc1ccccc1		
0.6 µM	2.2 µM		O=C(c1ccc(Br)cc1)c1[nH]c2[nH]cnc(=O)c2c1-c1cc(Br)cc(Br)c1		
8 µM	20 µM		COc1ccc(C(=O)c2[nH]c3ncnc(-c4ccc(OC)cc4)c3c2-c2ccc(OC)cc2)cc1		
> 100 µM	> 100 µM		O=C(c1ccc(O)cc1)c1[nH]c2[nH]c(=O)[nH]c(=O)c2c1-c1ccc(O)cc1		
0.25 µM	0.19 µM		N#Cc1cccc(-c2c(C(=O)c3ccccc3)[nH]c3[nH]cnc(=O)c23)c1		
> 100 µM	> 100 µM		O=C(c1ccccc1)c1[nH]c2[nH]c(=S)[nH]c(=S)c2c1-c1cc(Br)cc(Br)c1		
0.06 µM	0.1 µM		O=C(c1ccccc1)c1[nH]c2[nH]cnc(=O)c2c1-c1cccc(Cl)c1		

SMILES	GI50 (MCF7)	GI50 (HeLa)	solubility [1]	inhibition [2]	inhibition [3]
COc1ccc(C(=O)c2[nH]c3[nH]cnc(=O)c3c2-c2cc(OC)c(OC)c(OC)c2)cc1	7 µM	> 100 µM			
